MEKK3 PB1 HTS: raises or lowers MEK5 binding to the human MEKK3 PB1 domain; binding response (% of control), % at 10 µM; 290,000 tested, 1.4% active; bead-based flow cytometry, Alexa488-MEK5 binding to MEKK3; actives lie on both sides; 0 = blocked by unlabeled MEK5, 100 = vehicle; AID 1529;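 active means binding response more than 3 SD above or below the average of its plate-row segment, actives on both sides; inconclusive means wells at one plate position flagged as instrument error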;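 further: Alexa488 bead fluorescence after subtracting the streptavidin-only scavenger bead signal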
FID counter: counter-screen for HCV NS3 helicase inhibitors: DNA intercalator displacement; 290,000 tested, 0.17% active; inhibition, % at 7.9 µM; DNA fluorescent intercalator displacement, fluorescence; in the data active means inhibition above about 37%;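 further: 0% = vehicle and 100% = reference compound; higher means more ethidium bromide displaced from hairpin DNA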
HCV NS3 hel inh: HCV NS3 helicase inhibition; NS3 helicase DNA unwinding, Cy5 molecular beacon fluorescence; AID 1800; inhibition, % at 10.9 µM; 290,000 tested, 0.56% active;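 active means inhibition above the mean of all tested compounds plus 3 SD, set per campaign, cut at about 35% in these data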;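 further: 0% = DMSO wells and 100% = thioflavine S control wells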
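Test system: hepatitis C virus NS3 helicase domain fragment enzyme. Also added: annealed dual-labelled DNA beacon duplex, ATP-started. Timing: 60 min unwinding reaction at 25 °C after ATP addition. Technique: Cy5 fluorescence. Measure: % inhibition of unwinding.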
T cruzi inh: T. cruzi replication inhibition | T. cruzi beta-gal in NIH3T3, luminescence, 90 h | inhibition, % (no concentration beside the values) | 300,000 tested, 1.4% active;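 active means mean inhibition across valid replicates above about 55%, limit read from the data; inconclusive means mean below that limit but half or more replicates reach it; inactive means mean below it, under half of replicates reach it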;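 further: signal also drops with host cell toxicity which is not excluded here; 0% = plate median of DMSO wells and 100% = zero luminescence signal; higher percent means less beta-gal luminescence so fewer parasites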
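compound dosing = single 50 nL compound addition per well in DMSO | material = NIH/3T3 host cells with β-galactosidase reporter T. cruzi | input = 5,000 host fibroblasts per well | timing = ≥90 h infection period, 3 h prior cell attachment | read-out basis = percent inhibition of parasite-derived β-gal signal | detection = GalScreen β-gal luminescence, detergent lysis, 60 min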
MEKK2 mut-MEK5: signal of MEK5 binding to mutant human MEKK2 PB1 domain; bead flow cytometry, Alexa488-MEK5 binding to MEKK2 mutant; percent response, % at 10 µM; 290,000 tested, 0.35% active; in the data active means percent response above about 24%, passing the limit was not always enough
MEKK2 WT-MEK5: raises or lowers MEK5 binding to wildtype human MEKK2 PB1 domain; bead flow cytometry, Alexa488-MEK5 binding to MEKK2 WT; actives lie on both sides; binding response (% of control), % at 10 µM; Q9Y2U5; 290,000 tested, 1.1% active; in the data active means binding response below about 67% or above about 130%; inconclusive means no clear call, values can overlap the other calls; inactive means in between
Starred values were filed as active, the others as inactive; ? = inconclusive; nt = no result shown; ! = a repeat was not active. The list is not random: actives were taken first. Their share in the collection is about 4.1%.

SMILES | MEKK3 PB1 HTS | FID counter | HCV NS3 hel inh | T cruzi inh | MEKK2 mut-MEK5 | MEKK2 WT-MEK5
COc1ccc(C(=O)C2CCCN(Cc3ccc(C#CCCO)cc3)C2)cc1F (configuration not stated) | 100 | -1 | 2 | 59* | -4 | 95
Cc1ccc(/C(=N\O)c2oc3c(C)c4oc(=O)cc(C)c4cc3c2C)cc1 | 95 | -4 | -4 | 59* | 2 | 94
Cc1ccc(-c2cc(C(=O)NCCCN3CCCC3)c3ccccc3n2)cc1C | 103 | 17 | -32 | 22 | 11 | 141*
COc1cc(OC)cc(C(=O)Nc2ccc(CN3CCCCC3)cc2)c1 | 104 | 7 | 26 | 21 | 3 | 111
COc1ccc(CN(C)c2ncnc3sccc23)c(OC)c1OC | 95 | -25 | -1 | 21 | -6 | 94
COc1ccc(-c2cn(-c3ccccc3)c3[n+]2CCS3)cc1 | 97 | 2 | 5 | 58*! | -2 | 106
COc1ccc(CC(=O)Nc2ccc(N(C)C)c3ccccc23)cc1 | 96 | -18 | 12 | -9 | 5 | 101
O=C(CN1C(=O)/C(=C\c2cccc(Cl)c2)Sc2ccccc21)NCCCN1CCOCC1 | 105 | 43* | -48 | -2 | 4 | 122
Cc1c(Cc2ccccc2)c(NCCN(C)C)n2c(nc3ccccc32)c1C#N | 105 | 5 | 6 | 56* | 11 | 113
COc1ccc(C)cc1S(=O)(=O)n1cnc2ccccc21 | 101 | -4 | -5 | 12 | 2 | 97
NNC(=O)C1CC1c1ccccc1 (configuration not stated) | 99 | -6 | -8 | -4 | 7 | 98
COc1cc(/C=C2\SC(=S)N(NC(=O)c3ccc(O)c(OC)c3)C2=O)ccc1O | 103 | 11 | -10 | -5 | 1 | 93
C/C=C(/C)C(=O)O[C@@H]1[C@H](OC(C)=O)c2c(ccc3ccc(=O)oc23)OC1(C)C | 108 | -38 | -2 | 4 | 5 | 97
CN(C)CCCN(C(=O)c1ccc(Br)s1)c1nc2cc3c(cc2s1)OCO3 | 99 | 8 | -9 | 40 | 7 | 128
O=C(c1ccc([N+](=O)[O-])s1)N1CCc2ccccc21 | 102 | 1 | -4 | 37 | -7 | 94
Cc1ccc(NC(=S)N(CCCN(C)C)Cc2cc3cc4c(cc3[nH]c2=O)OCO4)c(C)c1 | 105 | 44* | -13 | 0 | -10 | 98
CCCCC(=O)NC(c1ccccc1OC)c1ccc2cccnc2c1O (configuration not stated) | 98 | -37 | -4 | 57* | -2 | 97
COc1ccc(N(CC(=O)NCCC2=CCCCC2)S(=O)(=O)c2ccccc2F)cc1 | 114 | -28 | -7 | 4 | 1 | 99
CN1/C(=C\C(=O)COc2ccc3c(c2)OCO3)C(C)(C)c2ccccc21 | nt | -19 | 6 | 56* | nt | nt
Cc1cc(/C=C2/SC(=S)N(c3ccc([N+](=O)[O-])cc3)C2=O)c(C)n1-c1cccnc1 | 90 | 5 | 10 | 59* | -2 | 81
Cc1ccc(CN2CCN(Cc3nc4c(s3)CCCC4)CC2CCO)cc1 (configuration not stated) | 95 | -2 | -8 | 56* | -3 | 93
Cc1ccc(-n2nc3c(N4CCC(C(=O)NCCc5ccccc5C)CC4)nnc(C)c3c2C)cc1 | 96 | 37* | -93 | 55* | 3 | 100
CCc1ccccc1N(CC(=O)NC(C)c1ccccc1)S(C)(=O)=O (configuration not stated) | 95 | -9 | -2 | -4 | 3 | 104
Cc1[nH]n(-c2ccccc2)c(=O)c1C=NCc1ccncc1 | 103 | -4 | -5 | -6 | 6 | 106
C#CCOCCOCCOCCNc1nc(N2CCN(C(=O)[C@H](CCC(=O)O)n3cc(C(N)Cc4ccc(O)cc4)nn3)CC2)nc(N2CCN(C(=O)[C@H](CCCCN)n3cc(C(N)[C@H](C)CC)nn3)CC2)n1 (some centres not stated) | 84 | nt | nt | -14 | 2 | 76
COc1ccc(N2CCN(C(=O)CSc3nc(C)cs3)CC2)cc1 | nt | nt | nt | -7 | nt | nt
O=C(NCC1CCCCC1)c1cc2ccccc2cc1O | 101 | -15 | 10 | 4 | 3 | 104

Bioassay records: PubChem BioAssay, several laboratories
